From ChEMBL document CHEMBL3745677, “Discovery of 6-(4-{[5-Cyclopropyl-3-(2,6-dichlorophenyl)isoxazol-4-yl]methoxy}piperidin-1-yl)-1-methyl-1H-indole-3-carboxylic Acid: A Novel FXR Agonist for the Treatment of Dyslipidemia” (J Med Chem, 2015)

Tests used:
Rattus norvegicus [1] = assay: Antidyslipidemic activity in ZDF rat assessed as LDL/IgHDL level at 30 mg/kg for 9 days by FPLC analysis (reference value: 17.8 mg/dL); assay type: functional, Zucker
Rattus norvegicus [2] = assay: Antidyslipidemic activity in ZDF rat assessed as LDL/IgHDL level at 10 mg/kg cotreated with 0.3 mg/kg rosiglitazone for 9 days by FPLC analysis (reference value: 17.8 mg/dL); assay type: functional, Zucker
Mus musculus [3] = assay: Antidyslipidemic activity in western-diet fed mouse expressing LDL-receptor (-/-) assessed as decrease in triglyceride level at 10 mg/kg qd for a week administered via gavage […]; assay type: functional; settings: po
Method in brief: (§1)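 Male LDLR null mice, six per group, were gavaged once daily for one week with compound (in situ sodium salt) or vehicle (5% Solutol, 5% EtOH, 1% wt/v CMC) at 5 mL/kg. On day 7 they were bled by cardiac puncture under CO2 anaesthesia. Serum cholesterol and triglycerides were measured enzymatically on a clinical chemistry analyser (mean ± SD, n=6). ED50 was obtained by nonlinear regression.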

Mus musculus [4] = assay: Antidyslipidemic activity in western-diet fed mouse expressing LDL-receptor (-/-) assessed as decrease in triglyceride level administered once daily for a week via gavage […]; assay type: functional; settings: po; method in brief: as §1
Mus musculus [5] = assay: Antidyslipidemic activity in western-diet fed mouse expressing LDL-receptor (-/-) assessed as decrease in very-low density lipoprotein level at 3 mg/kg qd for a week administered via gavage by FPLC analysis; assay type: functional; settings: po
Method in brief: (§2)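 LDLR null male mice, six per group, were dosed by gavage once daily for one week (vehicle 5% Solutol, 5% EtOH, 1% wt/v CMC; 5 mL/kg). Serum was collected by cardiac puncture on day 7 under CO2 anaesthesia. Pooled serum from each treatment group was fractionated by FPLC to quantify VLDL and LDL.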

Mus musculus [6] = assay: Antidyslipidemic activity in western-diet fed mouse expressing LDL-receptor (-/-) assessed as decrease in very-low density lipoprotein level at 10 mg/kg qd for a week administered via gavage by FPLC analysis; assay type: functional; settings: po; method in brief: as §2
Mus musculus [7] = assay: Antidyslipidemic activity in western-diet fed mouse expressing LDL-receptor (-/-) assessed as decrease in low density lipoprotein level at 3 mg/kg qd for a week administered via gavage by FPLC analysis; assay type: functional; settings: po; method in brief: as §2
Mus musculus [8] = assay: Antidyslipidemic activity in western-diet fed mouse expressing LDL-receptor (-/-) assessed as decrease in low density lipoprotein level at 10 mg/kg qd for a week administered via gavage by FPLC analysis; assay type: functional; settings: po; method in brief: as §2
[9] = Volume of distribution at steady state in beagle dog at 1 mg/kg, iv by LC-MS/MS analysis; assay type: ADME, organism-based, Canis lupus familiaris; settings: in vivo, read-out: Vdss
Method in brief: (§3)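 Intravenous dose given in 5% Solutol / 5% EtOH in saline (1 mg/kg rat and dog, 0.91 mpk monkey). Plasma samples collected and analyzed by LC-MS/MS; parameters reported as mean ± SD, N=2-3.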

[10] = Clearance in cynomolgus monkey at 0.91 mg/kg, iv by LC-MS/MS analysis; assay type: ADME, organism-based, Macaca fascicularis; settings: in vivo
Method in brief: (§4)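 Sprague Dawley rats, Beagle dogs and Cynomolgus monkeys were dosed IV at 1 mg/kg (rat, dog) or 0.91 mpk (monkey) in 5% Solutol/5% EtOH in saline. Oral/nasogastric dosing was 3 mpk in 1.0% CMC/0.25% PS80/0.05% antifoam in purified water. Samples were processed to plasma and analysed by LC-MS/MS; values are mean ± SD, N=2-3.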

[11] = Volume of distribution at steady state in cynomolgus monkey at 0.91 mg/kg, iv by LC-MS/MS analysis; assay type: ADME, organism-based, Macaca fascicularis; settings: in vivo, read-out: Vdss; method in brief: as §3
[12] = AUC (0 to 24 hrs) in cynomolgus monkey at 3 mg/kg, po by LC-MS/MS analysis; assay type: ADME, organism-based, Macaca fascicularis; design: time < 24 hr, dose 3 mg/kg, route oral; settings: in vivo; method in brief: as §4
[13] = Oral bioavailability in cynomolgus monkey at 3 mg/kg by LC-MS/MS analysis; assay type: ADME, organism-based, Macaca fascicularis; settings: in vivo
Method in brief: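 Bioavailability calculated from a 3 mpk oral/nasogastric dose (1.0% CMC/0.25% PS80/0.05% antifoam in water) against a 0.91 mpk IV dose (5% Solutol/5% EtOH in saline). Plasma analyzed by LC-MS/MS; mean ± SD, N=2-3.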

[14] = Cmax in rat at ED50 dose for lipid modulation; assay type: ADME, organism-based; settings: in vivo
Glucocorticoid receptor = biological target: T1, Glucocorticoid receptor (Homo sapiens, UniProt P04150); assay: Agonist activity at glucocorticoid receptor (unknown origin) expressed in HEK293 cells assessed as transcriptional activation; assay type: cell-based
T1 sequence (P04150 whole entry): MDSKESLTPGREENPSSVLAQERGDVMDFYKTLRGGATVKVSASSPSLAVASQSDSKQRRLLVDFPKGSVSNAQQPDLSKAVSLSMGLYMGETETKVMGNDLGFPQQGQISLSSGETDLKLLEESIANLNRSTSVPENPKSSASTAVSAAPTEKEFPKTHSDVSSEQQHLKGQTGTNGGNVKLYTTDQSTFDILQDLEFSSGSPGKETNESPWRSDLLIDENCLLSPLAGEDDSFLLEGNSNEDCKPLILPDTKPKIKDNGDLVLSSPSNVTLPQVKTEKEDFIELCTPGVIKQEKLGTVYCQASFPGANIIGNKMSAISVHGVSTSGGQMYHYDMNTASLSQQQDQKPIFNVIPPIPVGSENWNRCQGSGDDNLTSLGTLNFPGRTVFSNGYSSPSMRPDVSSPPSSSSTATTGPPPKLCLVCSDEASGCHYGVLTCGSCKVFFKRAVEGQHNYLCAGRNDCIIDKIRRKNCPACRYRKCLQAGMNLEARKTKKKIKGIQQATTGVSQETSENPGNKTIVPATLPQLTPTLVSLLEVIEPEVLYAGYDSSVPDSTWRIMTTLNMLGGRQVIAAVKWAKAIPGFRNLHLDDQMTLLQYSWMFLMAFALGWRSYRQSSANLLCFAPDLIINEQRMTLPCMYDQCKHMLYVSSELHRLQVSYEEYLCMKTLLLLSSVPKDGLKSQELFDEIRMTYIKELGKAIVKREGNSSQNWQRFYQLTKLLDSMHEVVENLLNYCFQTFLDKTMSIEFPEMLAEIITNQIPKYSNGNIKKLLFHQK

In the case of `Cn1cc(C(=O)O)c2ccc(N3CCC(OCc4c(-c5c(Cl)cccc5Cl)noc4C4CC4)CC3)cc21` [TERN-101], the Activity (Rattus norvegicus [1]) is reported as 18.6 mg/dL, the Activity (Rattus norvegicus [2]) is reported as 20.3 mg/dL and the inhibition in vivo at 10 mg/kg (Mus musculus [3]) is reported as 76%. It also gave an ED50 (Mus musculus [4]) of 3.4 mg/kg, an inhibition in vivo at 3 mg/kg (Mus musculus [5]) of 78% and an inhibition in vivo at 10 mg/kg (Mus musculus [6]) of 96%. For the same molecule, the inhibition in vivo at 3 mg/kg (Mus musculus [7]) was 15%, the inhibition in vivo at 10 mg/kg (Mus musculus [8]) was 50% and the Vd [9] was 2.48 L/kg. For the same molecule, the clearance [10] was 6 mL/min/kg, the Vd [11] was 0.597 L/kg and the AUC(0-t) at 24 h [12] was 1810 ng·h/mL. For the same molecule, the bioavailability [13] was 24%, the Cmax [14] was 4.62 ng/mL and the EC50 (Glucocorticoid receptor) was over 10 µM.
